From PubChem
CHT block: inhibitors of human choline transporter CHT | CHT-expressing cells, membrane potential dye, choline response; hits give low values | B-score at 10 µM | Q9GZV3 | AID 488975 | 310,000 tested, 0.86% active;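 active means B-score over 3 SD under the library average, and starting fluorescence ratio not unusually high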;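 further: choline stimulus applied at its EC90 after an EC20 pre-addition; B-score computed on integrated fluorescence ratio after choline addition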
Rad51 HR inh: Rad51 (human) homologous recombination inhibition | Q06609 | hRad51 DNA strand exchange, fluorescence dequenching | inhibition, % at 10 µM | 200,000 tested, 0.085% active | AID 1385;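 active means inhibition above 40% at the single screening dose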;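 further: 0% = DMSO control wells and 100% = blanks with heterologous ssDNA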
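Material: Human Rad51 nucleoprotein filaments preassembled on unlabelled ssDNA | Also added: Labelled 47-mer dsDNA for strand exchange | Dosing: Single dose, 10 µM final compound | Schedule: 30-min compound preincubation and 15-min exchange, both room temperature | Technique: Fluorescence dequenching at 485/520 nm | Measure: Percent inhibition relative to plate controls and blanks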
CHT PAM: human CHT allosteric activation; 310,000 tested, 0.49% active; CHT-expressing cells, membrane potential dye, choline EC20; hits give high values; LV-AA mutant CHT in HEK293 cells; B-score at 10 µM; Q9GZV3;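 active means initial fluorescence not abnormally high and integrated response B-score, plate-corrected, over 3 SD above library mean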
KCC2 mod: KCC2 (human) Cl- transport modulation. Q9H2X9. KCC2 cells, thallium flux FluoZin-2 fluorescence. B-score of Tl+ flux slope (higher = more flux/activation; lower = inhibition) at 10 µM. 190,000 tested, 2.2% active. AID 1456;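 active means thallium flux slope and its plate-corrected score both differing from the plate sample mean at a set confidence after two filtering rounds, in either direction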;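 further: slope of fluorescence scaled to starting intensity during 10 to 20 s after thallium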
CHT inh conf: confirmation of human choline transporter CHT inhibitors; shares compounds with CHT block; CHT-expressing cells, choline membrane potential dye; LV-to-AA substituted CHT, HEK293 cells; CHT activity remaining % of control (hits give low values), % at 10 µM; 2,400 tested, 70% active; AID 493221;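 active means choline transporter activity left, mean of duplicates at 10 µM, below buffer-only control mean minus 3 SD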;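 further: depolarization triggered by choline at its EC90 following an EC20 pre-addition; 0% = hemicholinium-3 full block and 100% = buffer-only control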
HEK293 MPD ctr: activity in parental HEK293 cells lacking CHT; membrane potential ratio readout (active if shifted either direction beyond buffer ±3SD; no single direction) at 10 µM; shares compounds with CHT block; membrane potential dye, choline response; active = decrease or increase beyond buffer ±3SD; 2,400 tested, 4% active;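 further: parental cells lack the transporter so any hit is non-specific; ratio is peak minus trough fluorescence over baseline after EC90 choline challenge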
* marks the source's active call; other numbers are inactive results. Sampled rows, rich in hits. Any-hit rate of the full collection: about 2.6%.

How did CCCCCCn1c(=O)c(F)cn(Cc2ccc(OC)c([N+](=O)[O-])c2)c1=O do in these assays?
CHT block: -6.68*; Rad51 HR inh: 5.2; CHT PAM: inactive; KCC2 mod: -0.363; CHT inh conf: inactive; HEK293 MPD ctr: inactive

How did O=c1oc2ccccc2c(Cl)c1CN1CCCCC1 do in these assays?
CHT block: -6.86*; Rad51 HR inh: -9.2; CHT PAM: inactive; KCC2 mod: -1; CHT inh conf: 31.0%*; HEK293 MPD ctr: inactive

How did CCc1ccc(Nc2n[n+](-c3ccccc3)c(-c3cccc(C)c3)s2)cc1 do in these assays?
CHT block: -14.8*; CHT PAM: inactive; CHT inh conf: 48.7%*; HEK293 MPD ctr: 2.6*

How did CN(CCO)c1ncnc2c1sc1nc(N3CCOCC3)c3c(c12)CCC3 do in these assays?
CHT block: inactive; Rad51 HR inh: 16.4; CHT PAM: inactive; KCC2 mod: -0.384

What do the screens show for `CC(/C=C/c1ccccc1)=N\NC(=O)c1cc(C)nc2ccccc12`?
CHT block: inactive; Rad51 HR inh: 7.9; CHT PAM: inactive

What do the screens show for `Oc1c(Cl)cc(Cl)cc1C=Nc1ccc2c(c1)OCCO2`?
CHT block: -5.14*; Rad51 HR inh: 0.7; CHT PAM: inactive; CHT inh conf: 62.5%*; HEK293 MPD ctr: inactive

How did Cc1ccc(C)c(Cn2c(O)c(N=NC(=S)Nc3ccccc3F)c3ccccc32)c1 do in these assays?
CHT block: inactive; Rad51 HR inh: -16.7; CHT PAM: inactive; KCC2 mod: 4

Results for COc1ccc(C(CCN2CCCC(C)C2)c2c(OC)cc(OC)c3c(-c4ccccc4)cc(=O)oc23)cc1 (stereo unspecified) ?
CHT block: -5.66*; Rad51 HR inh: 0.8; CHT PAM: inactive; KCC2 mod: 0.266; CHT inh conf: 49.9%*; HEK293 MPD ctr: inactive

Results for COc1ccc(OC)c(NC(=O)CCN2CCN(c3ccccc3F)CC2)c1 ?
CHT block: inactive; Rad51 HR inh: 0.6; CHT PAM: inactive; KCC2 mod: -1.12

How did O=C(O)/C(=C\c1ccccc1OC(F)F)Sc1nnc(-c2ccc(F)cc2)o1 do in these assays?
CHT block: -5.65*; Rad51 HR inh: 1.5; CHT PAM: inactive; KCC2 mod: -3.06; CHT inh conf: 30.6%*; HEK293 MPD ctr: inactive

What do the screens show for `O=C(CCCCCCN1C(=O)c2ccccc2C1=O)N1CCC(c2ccccc2)C1` (stereo unspecified)?
CHT block: -6.08*; Rad51 HR inh: 2.9; CHT PAM: inactive; KCC2 mod: -2.9; CHT inh conf: inactive; HEK293 MPD ctr: inactive

Results for O=CC1=C(c2ccccc2)Oc2ccccc2O1 ?
CHT block: inactive; CHT PAM: inactive; CHT inh conf: inactive; HEK293 MPD ctr: inactive

What do the screens show for `COc1ccccc1NC(=O)CSCc1cc(=O)n2ccsc2n1`?
CHT block: inactive; CHT PAM: inactive

What do the screens show for `NC(=O)C1CC(=O)N(CCc2ccc(F)cc2)C1` (stereo unspecified)?
CHT block: inactive; CHT PAM: inactive

Results for CC1Cc2ccccc2N1C(=O)COC(=O)c1ccc(O)cc1 (stereo unspecified) ?
CHT block: -5.49*; Rad51 HR inh: -26.4; CHT PAM: inactive; KCC2 mod: -3.2; CHT inh conf: 52.4%*; HEK293 MPD ctr: inactive

What do the screens show for `CC(SCc1ccccc1)C(=O)N/N=C/c1ccc(OCC(=O)NCc2ccco2)cc1` (stereo unspecified)?
CHT block: -8.14*; Rad51 HR inh: -0.8; CHT PAM: inactive; KCC2 mod: -2; CHT inh conf: 47.2%*; HEK293 MPD ctr: inactive

What do the screens show for `N#C/C(=C(/O)CCl)c1nc(-c2ccccc2)cs1`?
CHT block: -8.41*; Rad51 HR inh: -55.1; CHT PAM: inactive; KCC2 mod: -1.22; CHT inh conf: -31.8%*; HEK293 MPD ctr: inactive

Results for Cc1ccc(NC2CCCN(C(=O)c3ccoc3)C2)cc1C (stereo unspecified) ?
CHT block: inactive; CHT PAM: inactive

How did Cc1csc2c(N3CCN(C(=S)Nc4ccc(C(F)(F)F)cc4)CC3)ncnc12 do in these assays?
CHT block: -6.16*; CHT PAM: inactive; KCC2 mod: -0.925; CHT inh conf: 54.5%*; HEK293 MPD ctr: inactive

What do the screens show for `Cc1sc2ncnc(SCc3ccco3)c2c1C`?
CHT block: inactive; Rad51 HR inh: -6.3; CHT PAM: inactive; KCC2 mod: 2.45

Results for CCn1c(=O)cc(OCC(=O)N2CCCC2)c2ccccc21 ?
CHT block: inactive; Rad51 HR inh: 10.3; CHT PAM: inactive; KCC2 mod: 0.342

How did O=C(NCCn1cccn1)c1ccc(OC2CCN(C(=O)C3CC3)CC2)cc1 do in these assays?
CHT block: -10.5*; Rad51 HR inh: -5.8; CHT PAM: inactive; CHT inh conf: inactive; HEK293 MPD ctr: inactive

How did O=C(CCc1nnc(-c2ccccc2)o1)NCc1cc(F)ccc1F do in these assays?
CHT block: inactive; Rad51 HR inh: 2.1; CHT PAM: inactive; KCC2 mod: -0.669

How did O=C(NCCCn1ccnc1)c1cnn2c1NC(c1ccccc1)CC2C(F)(F)F (stereo unspecified) do in these assays?
CHT block: -13.6*; Rad51 HR inh: 4.8; CHT PAM: inactive; KCC2 mod: 0.571; CHT inh conf: 9.0%*; HEK293 MPD ctr: inactive

How did Cc1oc(C)c2c(=O)ccc3c(c12)OC(N)=C(C#N)C3c1ccc(F)cc1 (stereo unspecified) do in these assays?
CHT block: inactive; Rad51 HR inh: -39.2; CHT PAM: inactive; KCC2 mod: -1.66

Results for O=C(NCCn1cccn1)c1ccc(OC2CCN(CCc3ccccc3)CC2)cc1 ?
CHT block: inactive; CHT PAM: inactive

How did C[C@H](NC(=O)c1nc[nH]c1C(=O)NCCCCCNC(=O)OC(C)(C)C)C(=O)OC(C)(C)C do in these assays?
CHT block: inactive; Rad51 HR inh: 11.0; CHT PAM: inactive; KCC2 mod: -1.05

Results for CCN(CC)c1ccc(S(=O)(=O)N2CCOCC2)cc1NC(=O)CSC(=S)N1CCCC1 ?
CHT block: inactive; CHT PAM: inactive

How did Cc1nn(CCCC(=O)Nc2nccs2)c(C)c1[N+](=O)[O-] do in these assays?
CHT block: inactive; Rad51 HR inh: 8.3; CHT PAM: inactive; KCC2 mod: -0.107
